Screens as filed in PubChem BioAssay.
This is a sample that favours compounds with a hit; in the whole collection about 4.7% have one here.
RGS4 pot: RGS4 potentiation or activation; HEK293 M3R/inducible RGS4, carbachol calcium flux Fluo4; hits give low values; B-score at 10 µM; actives 0.92% (n = 310,000);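 active = B-score of the integrated calcium signal more than 4 SD below the library mean, with starting fluorescence not abnormally high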;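 also: negative B-score means reduced calcium response which marks RGS4 activation or potentiation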
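Material: M3R-expressing HEK293 line, RGS4 induced by doxycycline | Schedule: Overnight RGS4 induction, 30 min dye load 37 °C, 20 min compound RT | Measured by: Fluo4 fluorescence kinetic imaging of calcium | Read-out: Integrated calcium ratio converted to B score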
Cl transport mod: KCC2 (human) Cl- transport modulation; KCC2 cells, thallium flux FluoZin-2 fluorescence; actives 2.2% (n = 190,000); B-score of Tl+ flux slope (higher = more flux/activation; lower = inhibition) at 10 µM; Q9H2X9;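 active = thallium flux slope and its plate-corrected score both differing from the plate sample mean at a set confidence after two filtering rounds, in either direction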;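 also: slope of fluorescence scaled to starting intensity during 10 to 20 s after thallium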
MrgX1 allo act: human MrgX1 positive allosteric modulation, primary screen | MrgX1-HEK293, Fluo-4 calcium flux, FDSS; hits give high values | B-score at 10 µM | Q96LB2 | actives 0.63% (n = 310,000);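 active = plate-corrected calcium response at least 3 library SD above typical, normal starting fluorescence, not activating the receptor alone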;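 also: compound read alongside a low EC10 to EC30 dose of BAM8-22 agonist; peak minus trough fluorescence over baseline measured at the second addition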
Target sequence (Q96LB2 whole entry, looked up): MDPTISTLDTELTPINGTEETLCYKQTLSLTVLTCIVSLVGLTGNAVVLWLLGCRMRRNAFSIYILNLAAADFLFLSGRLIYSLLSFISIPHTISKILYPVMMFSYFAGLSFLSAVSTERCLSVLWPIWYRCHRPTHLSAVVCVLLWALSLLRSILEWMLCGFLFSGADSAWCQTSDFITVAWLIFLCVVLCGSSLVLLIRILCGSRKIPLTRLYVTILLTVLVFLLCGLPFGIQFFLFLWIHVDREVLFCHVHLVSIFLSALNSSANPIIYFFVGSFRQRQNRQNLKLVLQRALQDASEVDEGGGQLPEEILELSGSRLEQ
MrgX1 agonist: human MrgX1 receptor agonism, primary screen; Q96LB2; MrgX1-HEK293 cells, Fluo-4 calcium fluorescence, agonist mode; hits give high values; B-score at 10 µM; actives 0.44% (n = 310,000); AID 588627;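 active = calcium response B-score plate-corrected fluorescence ratio at least 3 library SD, with starting fluorescence B-score inside 5 SD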
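System: HEK293 cells stably expressing human MrgX1 receptor; Dosing: test compound in the initial addition of three; Schedule: overnight plating, then 30 min 37 °C plus 30 min room-temperature dye loading; Detection: kinetic calcium dye fluorescence, Fluo-4 NW; Controls: per-plate positive and negative controls for Z′ factor.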
RGS4 block: human RGS4 inhibition. actives 0.45% (n = 310,000). AID 463165. HEK293 M3R/RGS4 inducible, Fluo-4 calcium flux; hits give high values; triggered by carbachol at its EC20. B-score at 10 µM. P49798;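 active = B-score, a plate-corrected calcium signal, over three deviations above library mean, with baseline fluorescence within five deviations of library mean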;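 also: RGS4 expression induced by doxycycline in cells with stable M3 receptor; B-score is computed from the integrated fluorescence ratio over baseline after carbachol; higher B-score means a larger calcium signal and so more RGS4 inhibition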
Target sequence (P49798 whole entry, looked up): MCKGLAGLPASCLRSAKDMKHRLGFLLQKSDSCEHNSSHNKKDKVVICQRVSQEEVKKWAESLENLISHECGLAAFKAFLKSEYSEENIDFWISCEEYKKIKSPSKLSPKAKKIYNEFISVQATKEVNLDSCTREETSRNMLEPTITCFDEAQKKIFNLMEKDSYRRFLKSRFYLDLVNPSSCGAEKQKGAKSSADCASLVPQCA
MrgX1 antagonist: antagonists of human MrgX1 receptor | B-score at 10 µM | MRGX1-HEK293 calcium flux, Fluo-4, BAM8-22 antagonism; hits give low values | actives 1.3% (n = 310,000) | AID 588676 | Q96LB2;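 active = calcium-response B-score plate-corrected more than 3 library SD below zero, starting fluorescence within 5 deviations, no agonist response on first addition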;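 also: peak minus trough fluorescence over baseline after final BAM8-22 challenge near maximal dose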
RGS4 inh valid: validation of RGS4 inhibitors; shares compounds with RGS4 block; HEK293 M3R/RGS4, carbachol calcium Fluo-4 fluorescence; carbachol added at its EC20; 0 = buffer wells, 100 = carbachol control; calcium response, % at 10 µM; actives 65% (n = 1,700);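 active = duplicate-averaged calcium response above the buffer-only control mean plus 5 SD of those controls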;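 also: integrated fluorescence ratio F max minus min over baseline F0; higher response in RGS4-induced cells means RGS4 inhibition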
RGS4 uninduced: non-induced cell nonspecific activity of RGS4 inhibitors. shares compounds with RGS4 block. HEK293 M3R non-induced, carbachol calcium Fluo-4; submaximal (EC20) carbachol stimulus; buffer wells 0%, carbachol control wells 100%. activity (percent), % at 10 µM. actives 20% (n = 1,900). AID 493000; call rule not given here;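 also: RGS4 induction absent so cells express M3R without RGS4; higher means more calcium signal and flags a non-specific hit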
M3R basal Ca ctr: second counter-screen for RGS4 inhibitors: non-induced cells without carbachol; shares compounds with RGS4 block; HEK293 M3R/RGS4 non-induced, Fluo-4 calcium, no carbachol; normalised: buffer wells 0%, carbachol wells 100%; calcium response (agonist-mode artifact), % at 10 µM; actives 22% (n = 1,900); AID 493001;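 active = duplicate-averaged calcium rise in uninduced cells above buffer wells' mean plus 5 SD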
MrgX1 ag confirm: human MrgX1 agonism, re-confirmation screen; shares compounds with MrgX1 agonist; MrgX1-HEK293, Fluo-4 calcium fluorescence, FDSS; activation, % at 10 µM; actives 78% (n = 600); AID 602412;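 active = calcium signal rise, corrected for plate position, at least 3 library SD high, with starting brightness within 5 such deviations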
MrgX1 PAM conf: confirmation of human MrgX1 receptor positive allosteric modulators; shares compounds with MrgX1 allo act; MrgX1-HEK293, Fluo-4 calcium fluorescence, FDSS; activation (ratio percentage), % at 10 µM; actives 13% (n = 1,200);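 active = ratio at least 3 SD above the weak peptide control, stable starting fluorescence, no direct agonism earlier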;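 also: compound followed by low BAM8-22 agonist challenge near EC20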
MrgX1 antag conf: human MrgX1 receptor antagonism, re-confirmation screen; shares compounds with MrgX1 antagonist; MrgX1-HEK293, BAM8-22 calcium flux, Fluo-4; hits give low values; remaining BAM8-22 calcium response % of control (hits give low values), % at 10 µM; actives 19% (n = 2,300); AID 602420;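 active = remaining agonist calcium response no higher than 100% minus 3 SD of agonist-only control wells, with starting fluorescence near control levels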;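 also: agonist BAM8-22 given at a near maximal EC90 to ECmax level; peak minus minimum fluorescence divided by baseline after agonist addition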
HEK293 Ca flux: MrgX1 antagonist counter-screen hit in parental HEK293 cells. shares compounds with MrgX1 antagonist. Fluo-4 calcium fluorescence, FDSS. fluorescence ratio F(max-min)/F0 at 10 µM. actives 2% (n = 4,000). AID 624111;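 active = duplicate-averaged calcium fluorescence ratio at least three times the standard deviation of buffer wells, a nonspecific response in parental cells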
HEK293 Ca counter: counter-screen for MrgX1 allosteric activators: effect in parental HEK293 cells. shares compounds with MrgX1 antagonist. parental HEK293 calcium flux, Fluo-4 fluorescence ratio; hits give high values. fluorescence ratio F(max-min)/F0 at 10 µM. actives 0.4% (n = 4,000). AID 624114;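 active = calcium fluorescence ratio, averaged over duplicates, at least 3 SD of the buffer-well ratio, meaning a nonspecific response in receptor-free cells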;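 also: untransfected parental HEK293 lacking MrgX1 used as counterscreen for MrgX1 allosteric activators; fluorescence change taken during the second addition on a kinetic imager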
HEK293 Ca cntr2: MrgX1 activator counter-screen hit in parental HEK293 cells | shares compounds with MrgX1 antagonist | Fluo-4 calcium fluorescence (FDSS); hits give high values | fluorescence ratio F(max-min)/F0 at 10 µM | actives 8.7% (n = 4,000) | AID 624115;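 active = calcium fluorescence ratio at least three times the spread of buffer wells, meaning a non-specific response in parental cells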
An asterisk follows results filed as active; i = inactive; x = no result given.

SMILES | RGS4 pot | Cl transport mod | MrgX1 allo act | MrgX1 agonist | RGS4 block | MrgX1 antagonist | MrgX1 ag confirm | HEK293 Ca flux | HEK293 Ca counter | HEK293 Ca cntr2 | others
Cc1ccccc1S(=O)(=O)Cc1ccc(C(=O)NCCCN2CCC(C)CC2)o1 | i | x | i | i | i | i | x | x | x | x
O=c1[nH]nc(-c2ccc(F)cc2)cc1Cc1ccc(F)cc1 | i | -0.62 | i | i | i | i | x | x | x | x | RGS4 uninduced=i;M3R basal Ca ctr=i
Cc1ccc(C2C(C#N)=C3N=C(N)c4ccccc4N3C3=C2C(=O)CCC3)cc1 (centres undefined) | i | -1.1 | i | i | i | i | x | x | x | x | RGS4 uninduced=i;M3R basal Ca ctr=i
NC1=NC[C@@H](Cc2ccc(O)cc2)N1CCc1cccc(F)c1 | i | 0.77 | i | 31* | i | i | 171%* | i | i | i
O=C1C(Cl)=C(NS(=O)(=O)c2ccc([N+](=O)[O-])cc2)C(=O)c2ccccc21 | i | -1.3 | 21* | i | 8.5* | i | x | i | i | i | RGS4 inh valid=42%*;RGS4 uninduced=i;M3R basal Ca ctr=i;MrgX1 PAM conf=14%*
COc1cc(NS(=O)(=O)c2ccc(Nc3nc(-c4ccccn4)cs3)cc2)nc(OC)n1 | i | 0.075 | i | i | i | i | x | x | x | x | RGS4 uninduced=i;M3R basal Ca ctr=i
Cc1ccccc1NC(=O)CN1CCOCC1 | i | x | i | 35* | i | i | i | i | i | i
CC(C)CC(=O)NC(=S)NNC(=O)c1ccc([N+](=O)[O-])cc1 | i | 2.5 | i | 81* | i | i | 280%* | i | i | 72*
CNc1nc(NCc2ccccc2)c2ccccc2n1 | i | x | i | 76* | i | i | 253%* | i | i | i
Cc1c(Cl)ccc2c1NC(=O)[C@]21N[C@@H](Cc2ccccc2)[C@H]2C(=O)N(c3ccc(F)cc3)C(=O)[C@H]21 | i | 1.3 | i | 27* | 4.9* | i | i | i | i | i | RGS4 inh valid=27%*;RGS4 uninduced=i;M3R basal Ca ctr=20%*
CCN(CC)c1ccc(Nc2cc3n(c(=O)n2)CCc2cc(OC)c(OC)cc2-3)cc1 | i | x | i | i | i | -11* | x | i | i | i | RGS4 uninduced=50%*;M3R basal Ca ctr=i;MrgX1 antag conf=i
COCn1c(-c2ccc(OC)cc2)nc2ccccc21 | i | 0.072 | i | i | i | i | x | x | x | x
CCSc1nnc(NC(=O)COc2ccccc2)s1 | i | -0.13 | i | i | i | i | x | x | x | x
CCOc1ccc(N/C(N)=N/c2nc(C)cc(C)n2)cc1 | i | x | i | 142* | i | i | 434%* | i | i | 94*
Cc1cc(C)c2nc(NNC(=O)c3ccc(S(=O)(=O)N4CC(C)CC(C)C4)cc3)sc2c1 (centres undefined) | i | -0.003 | i | i | i | i | x | x | x | x | RGS4 uninduced=i;M3R basal Ca ctr=i
O=C1NC(c2ccccc2)=C(c2nc3ccccc3s2)C(c2ccc(F)cc2)N1 (centres undefined) | i | -0.059 | i | i | i | i | x | x | x | x | RGS4 uninduced=i;M3R basal Ca ctr=i
COc1cc(NC(=O)CN2C(=O)COc3ccc(S(=O)(=O)N4CCOCC4)cc32)cc(OC)c1 | i | x | i | i | i | i | x | x | x | x
CCOC(=O)N1CCN(C(=O)c2c[nH]c3ccc(S(=O)(=O)N(C)c4cccc(C)c4)cc3c2=O)CC1 | i | x | i | 34* | i | i | 191%* | i | i | 50*
CC1CCCCN1CCNC(=O)CN1C(=O)CSc2ccc(S(=O)(=O)N3CCCCC3)cc21 (centres undefined) | i | x | i | i | i | i | x | x | x | x
CC(C)(C)c1ccc(OCCC(=O)Nc2cccc(S(=O)(=O)N3CCOCC3)c2)cc1 | i | x | i | i | i | i | x | x | x | x
COc1ccc(C(=O)NCCN2C(=O)S/C(=C\c3cccnc3)C2=O)cc1[N+](=O)[O-] | i | -2.8 | i | i | i | i | x | x | x | x | RGS4 inh valid=i;RGS4 uninduced=i;M3R basal Ca ctr=i
N#CCn1c(CCl)nc2ccccc2c1=O | i | 0.45 | i | 42* | i | i | 198%* | i | i | i
Cc1ccc(CN=Cc2[nH]c3ccc(Br)c(Cl)c3c2O)cc1 | i | -3.3 | i | i | i | -6.8* | x | 0.23* | i | i | RGS4 inh valid=i;RGS4 uninduced=i;M3R basal Ca ctr=48%*;MrgX1 antag conf=i
COc1cc(C2(c3ccc(O)c(OC)c3)C(=O)Nc3c(C)cc(Br)cc32)ccc1O | i | x | i | i | 12* | -4.6* | x | i | i | i | RGS4 inh valid=43%*;RGS4 uninduced=i;M3R basal Ca ctr=25%*;MrgX1 antag conf=83%*
CCOC(=O)N1CCN(c2nc(-c3ccc(OC)cc3)no2)CC1 | i | 0.073 | i | 74* | i | i | i | i | i | i
Cc1nn(-c2ccccc2)c(C)c1NC(=O)COC(=O)CC(C)c1ccccc1 (centres undefined) | i | x | i | i | i | i | x | x | x | x
